Data as given in ChEMBL document CHEMBL4715791, “Enhancing Therapeutic Efficacy of Cisplatin by Blocking DNA Damage Repair” (ACS Med Chem Lett, 2016).
Calls of active or inactive are those of the source. The rule behind the calls is not given here.

What was measured:
[1] = system: HeLa; assay: Potentiation of cisplatin-induced apoptosis in human HeLa cells assessed as early apoptotic cells at 6.8 uM measured after 24 hrs in presence of cisplatin by annexinV-FITC/propidium iodide staining based flow cytometry (reference value: 4.8%); assay type: functional
[2] = system: HeLa; assay: Inhibition of PP2A in human HeLa cells assessed as increase in phosphorylated AKT expression level at 2.5 uM measured after 24 hrs by Western blot analysis; assay type: cell-based
How it was run: (§1)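 HeLa cells exposed 24 h to cisplatin, compound or the combination. P-Akt and P-ERK read by Western blot.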

[3] = system: HeLa; assay: Potentiation of cisplatin-induced cell cycle arrest in human HeLa cells assessed as accumulation at S phase at 6.8 uM measured after 24 hrs in presence of cisplatin by propidium iodide/RNase staining based flow cytometry (reference value: 27.18 %); assay type: functional
[4] = system: HeLa; assay: Antagonistic anticancer activity against human HeLa cells assessed as combination index at cisplatin to compound ratio of 1:2 measured after 48 to 72 hrs by MTT based Chou-Talalay method; assay type: functional; conditions: time 48-72 hrs
How it was run: (§2)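 Cisplatin and compound given together at fixed molar ratios. Viability read by MTT. Combination index computed at 50% inhibition (CI50); below 1 = synergism, 1 = additivity, above 1 = antagonism. Tested at 24, 48 and 72 h incubation.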

[5] = system: HeLa; assay: Inhibition of PP2A in human HeLa cells assessed as enzyme activity at 10 uM measured after 3 hrs in presence of cisplatin by malachite green phosphatase assay relative to control; assay type: cell-based; parameters: scale not given: the % may be the effect or the level left
How it was run: (§3)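 PP2A activity measured in HeLa cells after 3 h exposure to compound, alone or combined with cisplatin. Activity expressed as % of untreated control.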

[6] = system: A549; assay: Potentiation of cisplatin-induced cell cycle arrest in human A549 cells assessed as accumulation at G2/M phase at 32.7 uM measured after 24 hrs in presence of cisplatin by propidium iodide/RNase staining based flow cytometry (reference value: 36.13 %); assay type: functional
[7] = system: HeLa; assay: Inhibition of PP2A in human HeLa cells assessed as increase in phosphorylated Akt expression level at 2.5 uM measured after 24 hrs by Hoechst staining based immunofluorescence assay; assay type: cell-based
[8] = system: A549; assay: Induction of cell cycle arrest in human A549 cells assessed as accumulation at G1 phase at 32.7 uM measured after 24 hrs by propidium iodide/RNase staining based flow cytometry (reference value: 60.8 %); assay type: functional
[9] = system: A549; assay: Synergistic anticancer activity against human A549 cells assessed as combination index at cisplatin:compound ratio of 1:0.5 to 1:3 measured after 24 hrs in presence of cisplatin by MTT based Chou-Talalay method; assay type: functional; how it was run: as §2
[10] = system: HeLa; assay: Effect on total Akt expression in human HeLa cells at 2.5 uM measured after 24 hrs by Hoechst staining based immunofluorescence assay; assay type: functional, cell-based
[11] = system: HeLa; assay: Potentiation of cisplatin-induced apoptosis in human HeLa cells assessed as late apoptotic cells at 6.8 uM measured after 24 hrs in presence of cisplatin by annexinV-FITC/propidium iodide staining based flow cytometry (reference value: 54%); assay type: functional
[12] = system: HeLa; assay: Induction of apoptosis in human HeLa cells assessed as late apoptotic cells at 6.8 uM measured after 24 hrs by annexinV-FITC/propidium iodide staining based flow cytometry relative to control; assay type: functional
[13] = Toxicity in Kunming mouse implanted with mouse U14 cells assessed as change in body weight at 1.5 mg/kg, ip administered on day 2, 5, 8; assay type: organism-based; conditions: in vivo, 72 h, time 3 day
How it was run: (§4)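 U14-xenografted KM mice given saline, cisplatin 5 mg/kg, compound 1.5 mg/kg or both. Body weight monitored as a measure of systemic toxicity.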

[14] = system: A549; assay: Induction of cell cycle arrest in human A549 cells assessed as accumulation at G2/M phase at 32.7 uM measured after 24 hrs by propidium iodide/RNase staining based flow cytometry (reference value: 11.7 %); assay type: functional
[15] = system: HeLa; assay: Induction of apoptosis in human HeLa cells assessed as early apoptotic cells at 6.8 uM measured after 24 hrs by annexinV-FITC/propidium iodide staining based flow cytometry relative to control; assay type: functional
[16] = system: HeLa; assay: Synergistic anticancer activity against human HeLa cells assessed as combination index at cisplatin to compound ratio of 1:1 measured after 24 to 72 hrs by MTT based Chou-Talalay method; assay type: functional; conditions: time 24-72 hrs; how it was run: as §2
[17] = system: HeLa; assay: Inhibition of PP2A in human HeLa cells assessed as increase in phosphorylated Akt expression level at 2.5 uM measured after 24 hrs in presence of cisplatin by Hoechst staining based immunofluorescence assay; assay type: cell-based
[18] = system: HeLa; assay: Inhibition of PP2A in human HeLa cells assessed as enzyme activity at 10 uM measured after 3 hrs by malachite green phosphatase assay relative to control; assay type: cell-based; parameters: scale not given: the % may be the effect or the level left; how it was run: as §3
[19] = system: HeLa; assay: Anticancer activity against human HeLa cells assessed as reduction in cell viability at 1 to 100 uM by MTT assay; assay type: functional, cell-based; conditions: dose 1-100 µM, time 24-72 hrs, TDE = time-dependent effect
[20] = system: HeLa; assay: Effect on total ERK level in human HeLa cells at 2.5 uM measured after 24 hrs in presence of cisplatin by Hoechst staining based immunofluorescence assay; assay type: functional, cell-based
[21] = system: HeLa; assay: Effect on tubulin expression in human HeLa cells at 2.5 uM measured after 24 hrs by Hoechst staining based immunofluorescence assay; assay type: functional, cell-based
[22] = system: A549; assay: Potentiation of cisplatin-induced cell cycle arrest in human A549 cells assessed as accumulation at G1 phase at 32.7 uM measured after 24 hrs in presence of cisplatin by propidium iodide/RNase staining based flow cytometry (reference value: 42.35%); assay type: functional
[23] = system: U14; assay: Antitumor activity against mouse U14 cells implanted in Kunming mouse assessed as tumor growth inhibition at 1.5 mg/kg, ip administered on day 2, 5, 8 measured after 1 week by caliper method; assay type: functional, organism-based; conditions: time 1.0 weeks
How it was run: (§5)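 KM mice bearing subcutaneous U14 mouse cervical cancer xenografts. Groups received saline, cisplatin 5 mg/kg, compound 1.5 mg/kg, or both (1:1 molar ratio). Relative tumor volume followed over about 2 weeks.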

[24] = system: HeLa; assay: Inhibition of PP2A in human HeLa cells assessed as increase in phosphorylated ERK expression level at 2.5 uM measured after 24 hrs by Western blot analysis; assay type: cell-based; how it was run: as §1
[25] = system: A549; assay: Potentiation of cisplatin-induced apoptosis in human A549 cells at 32.7 uM measured after 24 hrs in presence of cisplatin by annexinV-FITC/propidium iodide staining based flow cytometry (reference value: 36.9%); assay type: functional
[26] = system: HeLa; assay: Induction of cell cycle arrest in human HeLa cells assessed as accumulation at S phase at 6.8 uM measured after 24 hrs by propidium iodide/RNase staining based flow cytometry (reference value: 27.21 %); assay type: functional
[27] = system: HeLa; assay: Potentiation of cisplatin-induced cell cycle arrest in human HeLa cells assessed as accumulation at G1 phase at 6.8 uM measured after 24 hrs in presence of cisplatin by propidium iodide/RNase staining based flow cytometry (reference value: 61.13 %); assay type: functional
[28] = system: HeLa; assay: Inhibition of PP2A in human HeLa cells assessed as increase in phosphorylated ERK expression level at 2.5 uM measured after 24 hrs in presence of cisplatin by Hoechst staining based immunofluorescence assay; assay type: cell-based
[29] = Toxicity in Kunming mouse implanted with mouse U14 cells assessed as reduction in body weight at 1.5 mg/kg, ip administered on day 2, 5, 8 cotreated with cisplatin at 5 mg/kg, ip on day 1, 4, 7 and measured after 2 weeks; assay type: organism-based; conditions: in vivo, 336 h; how it was run: as §4
[30] = Potentiation of cisplatin-induced antitumor activity against mouse U14 cells implanted in Kunming mouse assessed as tumor volume at 1.5 mg/kg, ip administered on day 2, 5, 8 cotreated with cisplatin at 5 mg/kg, ip on day 1, 4, 7 and measured at day 10 by caliper method (reference value: 178 +/- 33 mm3); assay type: functional; conditions: time 10 day; how it was run: as §5
[31] = system: A549; assay: Anticancer activity against human A549 cells assessed as reduction in cell viability measured after 24 to 72 hrs by MTT assay; assay type: functional, cell-based; conditions: time 24-72 hrs
How it was run: (§6)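 MTT viability assay in HeLa and A549 cells, with concentration- and time-dependent exposures.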

[32] = system: HeLa; assay: Induction of cell cycle arrest in human HeLa cells assessed as accumulation at G1 phase at 6.8 uM measured after 24 hrs by propidium iodide/RNase staining based flow cytometry (reference value: 62.27 %); assay type: functional
[33] = system: A549; assay: Induction of cell cycle arrest in human A549 cells assessed as accumulation at S phase at 32.7 uM measured after 24 hrs by propidium iodide/RNase staining based flow cytometry (reference value: 27.5 %); assay type: functional
[34] = system: HeLa; assay: Synergistic anticancer activity against human HeLa cells assessed as combination index at cisplatin to compound ratio of 1:0.5 measured after 24 hrs by MTT based Chou-Talalay method; assay type: functional; how it was run: as §2
[35] = system: HeLa; assay: Antagonistic anticancer activity against human HeLa cells assessed as combination index at cisplatin to compound ratio of 1:0.3 measured after 48 to 72 hrs by MTT based Chou-Talalay method; assay type: functional; conditions: time 48-72 hrs; how it was run: as §2
[36] = system: U14; assay: Antitumor activity against mouse U14 cells implanted in Kunming mouse assessed as tumor growth inhibition at 1.5 mg/kg, ip administered on day 2, 5, 8 measured after 2 weeks by caliper method; assay type: functional, organism-based; how it was run: as §5
[37] = system: HeLa; assay: Inhibition of PP2A in human HeLa cells assessed as increase in phosphorylated ERK expression level at 2.5 uM measured after 24 hrs by Hoechst staining based immunofluorescence assay; assay type: cell-based
[38] = Toxicity in Kunming mouse implanted with mouse U14 cells assessed as reduction in body weight at 1.5 mg/kg, ip administered on day 2, 5, 8 cotreated with cisplatin at 5 mg/kg, ip on day 1, 4, 7 and measured after 1 week; assay type: organism-based; conditions: in vivo, 168 h, time 1 weeks; how it was run: as §4
[39] = system: HeLa; assay: Induction of cell cycle arrest in human HeLa cells assessed as accumulation at G2/M phase at 6.8 uM measured after 24 hrs by propidium iodide/RNase staining based flow cytometry (reference value: 10.52 %); assay type: functional
[40] = system: HeLa; assay: Effect on total Akt expression in human HeLa cells at 2.5 uM measured after 24 hrs in presence of cisplatin by Hoechst staining based immunofluorescence assay; assay type: functional, cell-based
[41] = system: HeLa; assay: Anticancer activity against human HeLa cells assessed as reduction in cell viability measured after 24 to 72 hrs by MTT assay; assay type: functional, cell-based; conditions: dose 1-100 µM, time 24-72 hrs; how it was run: as §6
[42] = system: HeLa; assay: Effect on tubulin expression in human HeLa cells at 2.5 uM measured after 24 hrs in presence of cisplatin by DAPI staining based immunofluorescence assay
[43] = system: A549; assay: Induction of apoptosis in human A549 cells at 32.7 uM measured after 24 hrs by annexinV-FITC/propidium iodide staining based flow cytometry relative to control; assay type: functional
[44] = system: HeLa; assay: Effect on total ERK level in human HeLa cells at 2.5 uM measured after 24 hrs by Hoechst staining based immunofluorescence assay; assay type: functional, cell-based
[45] = system: HeLa; assay: Potentiation of cisplatin-induced cell cycle arrest in human HeLa cells assessed as accumulation at G2/M phase at 6.8 uM measured after 24 hrs in presence of cisplatin by propidium iodide/RNase staining based flow cytometry (reference value: 11.69 %); assay type: functional
[46] = system: A549; assay: Potentiation of cisplatin-induced cell cycle arrest in human A549 cells assessed as accumulation at S phase at 32.7 uM measured after 24 hrs in presence of cisplatin by propidium iodide/RNase staining based flow cytometry (reference value: 21.52 %); assay type: functional

CC(C)(C)OC(=O)N1CCN(C(=O)C2C3CCC(O3)C2C(=O)O)CC1 (stereo unspecified)
Activity [1]: 6.4% | inhibition [2]: Active | Activity [3]: 27.87% | CI50 [4]: >1 | Activity [5]: 86% | Activity [6]: 15.34% | inhibition [7]: Active | Activity [8]: 52.07% | CI50 [9]: <1 | Activity [10]: inactive | Activity [11]: 64.1% | Activity [12]: 21.8% | Activity [13]: Toxic | Activity [14]: 11.32% | Activity [15]: 5.4% | CI50 [16]: <1 | inhibition [17]: Active | Activity [18]: 78.5% | Activity [19]: Tde | Activity [20]: inactive | Activity [21]: inactive | Activity [22]: 38.95% | growth inhibition (GI) [23]: inactive | inhibition [24]: Active | Activity [25]: 41.5% | Activity [26]: 34.21% | Activity [27]: 40.67% | inhibition [28]: Active | Activity [29]: Non-Toxic | Activity [30]: 97 mm3 | Activity [31]: Active | Activity [32]: 42.51% | Activity [33]: 36.61% | CI50 [34]: <1 | CI50 [35]: >1 | growth inhibition (GI) [36]: Active | inhibition [37]: Active | Activity [38]: Toxic | Activity [39]: 23.28% | Activity [40]: inactive | Activity [41]: Dose-dependent effect | Activity [42]: inactive | Activity [43]: 35.5% | Activity [44]: inactive | Activity [45]: 31.46% | Activity [46]: 45.71%
